# Results: ChEMBL document CHEMBL4406809, “Design of balanced COX inhibitors based on anti-inflammatory and/or COX-2 inhibitory ascidian metabolites” (Eur J Med Chem, 2019)
# The source made the active and inactive calls. The rule behind the calls is not given here.
# Tests used:
# RAW264.7 [1] = test: Antiinflammatory activity against mouse RAW264.7 cells assessed as reduction in LPS-stimulated ROS production at 20 uM pretreated for 1 hrs followed by LPS addition and measured after 24 hrs by DCFH-DA dye based fluorescence assay; assay type: functional, cell-based
# Method in brief: (§1)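 RAW264.7 cells at about 1×10^4 cells/well, grown 12 h, pretreated 1 h, then LPS 1 μg/mL for 24 h. Loaded with DCFH-DA at 100 μM final in FBS-free medium, 30 min at 37°C. After washing, fluorescence read at Ex 485/Em 520 nm on a plate reader; confocal imaging done in parallel dishes.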
# RAW264.7 [2] = test: Antiinflammatory activity against mouse RAW264.7 cells assessed as downregulation of LPS-stimulated iNOS protein expression at 10 uM pretreated for 1 hrs followed by LPS addition and measured after 24 hrs by Western blot analysis; assay type: functional, cell-based
# Method in brief: (§2)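 RAW264.7 macrophages (DMEM, 10% heat-inactivated FBS, 37 °C, 5% CO2) pretreated with compound, then cultured with or without LPS 1 µg/mL for 24 h. Lysates in buffer with protease/phosphatase inhibitors, BCA-normalised, 10% SDS-PAGE, PVDF transfer, milk/TBS-T block, primary antibody overnight at 4 °C, HRP anti-rabbit secondary, chemiluminescence. Dexamethasone 10 µM positive control; mean ± SD of three independent experiments.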
# RAW264.7 [3] = test: Antiinflammatory activity against mouse RAW264.7 cells assessed as downregulation of LPS-stimulated COX2 protein expression at 10 uM pretreated for 1 hrs followed by LPS addition and measured after 24 hrs by Western blot analysis; assay type: functional, cell-based; method in brief: as §2
# [4] = biological target: T1, Prostaglandin G/H synthase 1 (Ovis aries) (UniProt P05979); test: Inhibition of ovine COX1 at 30 uM using arachidonic acid as substrate pretreated for 5 mins followed by substrate addition and measured after 2 mins by fluorescence based enzyme immunoassay
# T1 sequence (whole entry): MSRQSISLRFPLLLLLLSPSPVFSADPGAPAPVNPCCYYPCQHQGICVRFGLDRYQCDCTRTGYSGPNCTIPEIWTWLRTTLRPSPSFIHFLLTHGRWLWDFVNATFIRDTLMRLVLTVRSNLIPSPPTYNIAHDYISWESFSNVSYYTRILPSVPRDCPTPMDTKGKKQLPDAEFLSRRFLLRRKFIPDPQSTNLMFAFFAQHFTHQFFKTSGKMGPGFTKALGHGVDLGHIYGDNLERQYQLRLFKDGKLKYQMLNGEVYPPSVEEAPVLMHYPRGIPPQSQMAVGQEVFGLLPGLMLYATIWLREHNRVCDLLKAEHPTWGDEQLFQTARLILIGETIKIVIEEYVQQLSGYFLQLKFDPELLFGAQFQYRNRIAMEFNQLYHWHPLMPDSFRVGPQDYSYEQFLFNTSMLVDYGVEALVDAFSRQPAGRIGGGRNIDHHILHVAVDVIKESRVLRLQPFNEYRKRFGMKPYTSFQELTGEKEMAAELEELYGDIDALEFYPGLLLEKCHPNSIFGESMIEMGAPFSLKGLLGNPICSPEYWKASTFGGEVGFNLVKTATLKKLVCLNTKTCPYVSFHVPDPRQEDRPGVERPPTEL
# [5] = biological target: T2, Prostaglandin G/H synthase 2 (Homo sapiens) (UniProt P35354); test: Inhibition of recombinant human COX2 at 30 uM using arachidonic acid as substrate pretreated for 5 mins followed by substrate addition and measured after 2 mins by fluorescence based enzyme immunoassay
# T2 sequence (whole entry): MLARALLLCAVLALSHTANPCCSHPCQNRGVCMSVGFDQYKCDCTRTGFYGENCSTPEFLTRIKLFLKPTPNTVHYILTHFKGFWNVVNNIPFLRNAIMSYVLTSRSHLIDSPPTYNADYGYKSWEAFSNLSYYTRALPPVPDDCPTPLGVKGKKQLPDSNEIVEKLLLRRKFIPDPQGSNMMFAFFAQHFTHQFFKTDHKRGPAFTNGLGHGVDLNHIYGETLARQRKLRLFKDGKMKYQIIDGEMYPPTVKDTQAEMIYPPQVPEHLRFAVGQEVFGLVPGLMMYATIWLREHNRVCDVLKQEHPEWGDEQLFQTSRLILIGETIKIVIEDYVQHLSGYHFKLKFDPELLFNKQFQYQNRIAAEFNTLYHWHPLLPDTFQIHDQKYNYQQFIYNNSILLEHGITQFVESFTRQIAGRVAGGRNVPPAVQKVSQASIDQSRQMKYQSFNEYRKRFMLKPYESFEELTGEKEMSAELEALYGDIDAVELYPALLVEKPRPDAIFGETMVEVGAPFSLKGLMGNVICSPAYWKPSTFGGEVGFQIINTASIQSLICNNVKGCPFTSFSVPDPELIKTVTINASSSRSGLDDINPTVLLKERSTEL
# RAW264.7 [6] = test: Cytotoxicity against mouse RAW264.7 cells assessed as reduction in cell viability up to 50 uM incubated of WST assay; assay type: cell-based
# Method in brief: (§3)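 Cells seeded at 1.0×10^4 cells/well, grown 12 h in DMEM with 10% FBS, then exposed 24 h to 10, 25 or 50 μM; medium-only controls. WST reagent added for 1 h at 37°C and absorbance read at 450 nm. Cells in exponential phase.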
# [7] = Cytotoxicity against rat Ac2F cells assessed as reduction in cell viability up to 50 uM incubated of WST assay; assay type: cell-based; method in brief: as §3
# L929 = test: Cytotoxicity against mouse L929 cells assessed as reduction in cell viability up to 50 uM incubated of WST assay; assay type: cell-based; method in brief: as §3
# RAW264.7 [8] = test: Antiinflammatory activity against mouse RAW264.7 cells assessed as downregulation of LPS-stimulated iNOS protein expression pretreated for 1 hrs followed by LPS addition and measured after 24 hrs by Western blot analysis; assay type: functional, cell-based
# Method in brief: (§4)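 Cells treated at various concentrations, then cultured with or without LPS (1 µg/mL) for 24 h; dexamethasone 10 µM as positive control. Lysates taken in buffer with protease/phosphatase inhibitors and protein quantified by BCA. Equal protein run on 10% SDS-PAGE, transferred to PVDF, blocked in TBS-T/5% milk, then primary antibodies overnight at 4°C and HRP anti-rabbit secondary. Mean ± SD, n=3.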
# RAW264.7 [9] = test: Antiinflammatory activity against mouse RAW264.7 cells assessed as downregulation of LPS-stimulated COX2 protein expression pretreated for 1 hrs followed by LPS addition and measured after 24 hrs by Western blot analysis; assay type: functional, cell-based; method in brief: as §4
# RAW264.7 [10] = test: Antiinflammatory activity against mouse RAW264.7 cells assessed as downregulation of LPS-stimulated iNOS protein expression at 20 uM pretreated for 1 hrs followed by LPS addition and measured after 24 hrs by Western blot analysis; assay type: functional, cell-based; method in brief: as §4
# RAW264.7 [11] = test: Antiinflammatory activity against mouse RAW264.7 cells assessed as downregulation of LPS-stimulated COX2 protein expression at 20 uM pretreated for 1 hrs followed by LPS addition and measured after 24 hrs by Western blot analysis; assay type: functional, cell-based; method in brief: as §4
# RAW264.7 [12] = test: Antiinflammatory activity against mouse RAW264.7 cells assessed as inhibition of LPS-stimulated NO production pretreated for 1 hrs followed by LPS addition and measured after 24 hrs by Griess reagent based assay; assay type: functional, cell-based
# Method in brief: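 RAW264.7 cells at about 1×10^4 cells/well, grown 12 h. Pretreated 1 h at 2.5, 5 or 10 μM, then LPS 25 ng/mL for 24 h. Supernatant mixed 1:1 with Griess reagent for 15 min at 37°C in the dark, A520 read. Nitrite quantified against 0–100 μM sodium nitrite standards.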
# [13] = biological target: T3, Prostaglandin G/H synthase 2 (Mus musculus) (UniProt Q05769); test: Inhibition of COX2 in mouse RAW264.7 cells assessed as decrease in LPS-stimulated PGE2 production pretreated for 1 hrs followed by LPS addition and measured after 24 hrs by sandwich ELISA; assay type: cell-based
# T3 sequence (whole entry): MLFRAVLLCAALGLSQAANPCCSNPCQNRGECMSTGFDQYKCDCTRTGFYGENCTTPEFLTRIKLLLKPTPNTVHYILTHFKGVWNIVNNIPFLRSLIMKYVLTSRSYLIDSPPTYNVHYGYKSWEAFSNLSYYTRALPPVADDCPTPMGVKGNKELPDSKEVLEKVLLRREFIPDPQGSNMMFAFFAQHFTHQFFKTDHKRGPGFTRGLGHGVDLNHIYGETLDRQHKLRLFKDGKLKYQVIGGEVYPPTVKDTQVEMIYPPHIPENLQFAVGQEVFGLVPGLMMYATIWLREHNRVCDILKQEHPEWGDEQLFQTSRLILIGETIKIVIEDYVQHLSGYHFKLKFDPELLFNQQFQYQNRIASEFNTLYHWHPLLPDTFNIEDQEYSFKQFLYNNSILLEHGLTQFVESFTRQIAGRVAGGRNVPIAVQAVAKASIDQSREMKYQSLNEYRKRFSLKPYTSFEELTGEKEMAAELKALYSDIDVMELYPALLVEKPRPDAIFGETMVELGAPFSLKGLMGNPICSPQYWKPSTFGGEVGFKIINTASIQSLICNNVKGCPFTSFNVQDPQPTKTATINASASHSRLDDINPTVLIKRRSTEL
# Method in brief: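 RAW264.7 cells at about 1×10^4 cells/well, grown 12 h. Pretreated 1 h at 2.5, 5 or 10 μM, then stimulated with LPS 100 ng/mL for 24 h. PGE2 in the medium measured by PGE2 express ELISA, absorbance at 415 nm. Representative of three independent experiments.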
# RAW264.7 [14] = test: Antiinflammatory activity against mouse RAW264.7 cells assessed as decrease in LPS-stimulated TNFalpha production pretreated for 1 hrs followed by LPS addition and measured after 24 hrs by sandwich ELISA; assay type: functional, cell-based
# RAW264.7 [15] = test: Antiinflammatory activity against mouse RAW264.7 cells assessed as decrease in LPS-stimulated IL6 production pretreated for 1 hrs followed by LPS addition and measured after 24 hrs by sandwich ELISA; assay type: functional, cell-based
# Method in brief: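 RAW264.7 cells seeded at about 1×10^4 cells/well and grown 12 h. Pretreated 1 h with 2.5, 5 or 10 μM, then LPS 100 ng/mL added: 24 h for IL-6, 3 h for TNF-α. Cytokines in the medium quantified by sandwich ELISA, A450. Representative of three independent experiments.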
# [16] = biological target: Transcription factor p65 (Mus musculus) (UniProt Q04207); test: Inhibition of LPS-stimulated NFkappaB p65 nuclear translocation in mouse RAW264.7 cells retreated for 1 hrs followed by LPS addition and measured after 30 mins by Western blot analysis; assay type: cell-based
# Sequence of Transcription factor p65 (Mus musculus) (Q04207 whole entry): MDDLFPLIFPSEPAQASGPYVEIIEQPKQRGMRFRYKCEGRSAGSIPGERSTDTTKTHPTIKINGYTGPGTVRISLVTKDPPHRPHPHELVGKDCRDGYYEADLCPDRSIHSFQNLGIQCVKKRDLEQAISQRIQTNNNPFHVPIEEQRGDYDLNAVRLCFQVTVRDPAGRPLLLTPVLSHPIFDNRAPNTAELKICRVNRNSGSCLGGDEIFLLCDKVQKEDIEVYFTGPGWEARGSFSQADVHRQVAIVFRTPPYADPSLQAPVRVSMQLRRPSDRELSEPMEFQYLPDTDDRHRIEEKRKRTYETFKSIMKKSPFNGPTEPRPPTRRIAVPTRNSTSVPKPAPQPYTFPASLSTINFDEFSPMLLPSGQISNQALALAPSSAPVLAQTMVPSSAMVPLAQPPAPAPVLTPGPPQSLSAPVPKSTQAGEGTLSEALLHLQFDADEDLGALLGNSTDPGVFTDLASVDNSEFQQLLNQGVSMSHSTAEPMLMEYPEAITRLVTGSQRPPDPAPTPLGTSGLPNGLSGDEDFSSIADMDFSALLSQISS
# RAW264.7 [17] = test: Antiinflammatory activity against mouse RAW264.7 cells assessed as reduction in LPS-stimulated ROS production pretreated for 1 hrs followed by LPS addition and measured after 24 hrs by DCFH-DA dye based fluorescence assay; assay type: functional, cell-based; method in brief: as §1
# [18] = biological target: T4, I-kappa-B kinase (Mus musculus) (UniProt Q60680+O88351+O88522); test: Inhibition of LPS-stimulated IKK phosphorylation in mouse RAW264.7 cells at 5 to 20 uM pretreated for 1 hrs followed by LPS addition and measured after 30 mins by Western blot analysis; assay type: cell-based
# [19] = biological target: T4, I-kappa-B kinase (Mus musculus); test: Inhibition of LPS-stimulated IKK phosphorylation in mouse RAW264.7 cells assessed as decrease in IkappaBalpha phosphorylation level at 5 to 20 uM pretreated for 1 hrs followed by LPS addition and measured after 30 mins by Western blot analysis; assay type: cell-based
# [20] = biological target: Transcription factor p65 (Mus musculus) (UniProt Q04207); test: Inhibition of LPS-induced NFkappaB p65 nuclear translocation in mouse RAW264.7 cells at 20 uM preincubated for 1 hrs followed by LPS-stimulation and measured after 24 hrs by DAPI staining based confocal microscopic method; assay type: cell-based
structure (smiles),measurement,setting,value
O=C(O)Cc1ccccc1Nc1c(Cl)cccc1Cl,Activity,RAW264.7 [1],Active
C[C@@H]1C[C@H]2[C@@H]3CCC4=CC(=O)C=C[C@]4(C)[C@@]3(F)[C@@H](O)C[C@]2(C)[C@@]1(O)C(=O)CO,Activity,RAW264.7 [2],Active
same,Activity,RAW264.7 [3],Active
CCCCC/C=N/NC(=O)c1cn(Cc2ccc(Cl)cc2)c2ccccc12,inhibition,[4],Active
same,inhibition,[5],Active
O=C(N/N=C/c1ccco1)c1cn(Cc2ccc(Cl)cc2)c2ccccc12,inhibition,[4],Active
same,inhibition,[5],Active
N#Cc1ccc(/C=N/NC(=O)c2cn(Cc3ccc(Cl)cc3)c3ccccc23)cc1,Activity,RAW264.7 [6],Non-Toxic
same,Activity,[7],Non-Toxic
same,Activity,L929,Non-Toxic
same,Activity,RAW264.7 [8],Dose-dependent effect
same,Activity,RAW264.7 [9],Dose-dependent effect
same,Activity,RAW264.7 [10],Active
same,Activity,RAW264.7 [11],Active
same,inhibition,RAW264.7 [12],Dose-dependent effect
same,inhibition,[13],Active
same,Activity,RAW264.7 [14],Dose-dependent effect
same,Activity,RAW264.7 [15],Dose-dependent effect
same,inhibition,[16],Dose-dependent effect
same,Activity,RAW264.7 [17],Dose-dependent effect
same,Activity,RAW264.7 [1],Active
same,inhibition,[18],Active
same,inhibition,[19],Active
same,inhibition,[20],Active
same,inhibition,[4],Active
same,inhibition,[5],Active
